From PubChem BioAssay
This is a sample that favours compounds with a hit; in the whole collection about 3.5% have one here.
thrombin 1536 – thrombin (human) inhibition; P00734; alpha-thrombin, Boc-VPR-AMC fluorogenic substrate cleavage; inhibition, % at 5 µM; 0.26% of 220,000 active; AID 1046;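 active = inhibition at or above 40%; inactive = inhibition below 40%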;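 also: 0% = enzyme with no compound and 100% = wells without enzyme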
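Test system: human alpha-thrombin; medium: pH 7.5 Tris-saline with Tween 20; times: reaction at room temperature; signal: AMC fluorescence at 355 nm excitation and 460 nm emission; also added: Boc-VPR-AMC substrate, 15 µM final; dosing: one concentration per compound, 5 µM, with 0.2% DMSO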
hK5 inh – kallikrein 5 (human) inhibition; Q9Y337; recombinant hK5, fluorogenic AMC substrate cleavage; inhibition, % at 5 µM; 0.59% of 210,000 active; AID 873;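 active = inhibition of 40% or more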;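 also: 0% = enzyme controls without compound and 100% = no-enzyme blanks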
STAT3 act – activators of IL-6 induced STAT3 signaling | U3A cells, IL-6 STAT3-luciferase reporter, luminescence; 100% = signal with IL-6 EC80 alone | activation (% of control), % at 5.6 µM | 0.91% of 190,000 active | AID 871;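 active = activation above the screen-wide mean of compound activation plus 3 SD, cut at about 130% in these data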;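 also: 0% = background luminescence of wells with medium and substrate only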
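Material: STAT3-luciferase reporter U3A cells; Probe or stimulus: IL-6 (33 ng/mL); Incubation: compound pre-incubation 1 h before IL-6, then 6 h stimulation at 37 °C; Technique: luminescence from STAT3-driven luciferase reporter; Evaluation: % activation versus median of IL-6-stimulated wells; Controls: IL-6-only high control.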
FXIa inh – factor XIa (human) inhibition. P03951. purified FXIa, Boc-Glu-Ala-Arg-AMC fluorogenic substrate. inhibition, % at 5 µM. 0.14% of 220,000 active. AID 798;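 active = inhibition of at least 40%; inactive = inhibition below 40%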;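 also: fluorescence of freed AMC excited at 355 nm; 0% = enzyme without compound and 100% = no enzyme blank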
Target sequence (P03951 19-387 limits assumed): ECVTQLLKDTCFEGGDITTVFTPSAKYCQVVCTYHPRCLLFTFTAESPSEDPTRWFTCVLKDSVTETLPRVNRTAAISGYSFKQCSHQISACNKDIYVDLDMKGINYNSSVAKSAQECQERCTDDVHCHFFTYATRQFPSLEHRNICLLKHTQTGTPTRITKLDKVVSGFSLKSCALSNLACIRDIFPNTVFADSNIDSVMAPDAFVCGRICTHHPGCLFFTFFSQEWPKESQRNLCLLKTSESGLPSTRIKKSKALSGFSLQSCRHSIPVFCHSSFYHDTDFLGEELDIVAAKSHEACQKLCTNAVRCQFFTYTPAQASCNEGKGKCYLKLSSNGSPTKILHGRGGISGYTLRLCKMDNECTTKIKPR
Target sequence (P03951 388-625 limits assumed): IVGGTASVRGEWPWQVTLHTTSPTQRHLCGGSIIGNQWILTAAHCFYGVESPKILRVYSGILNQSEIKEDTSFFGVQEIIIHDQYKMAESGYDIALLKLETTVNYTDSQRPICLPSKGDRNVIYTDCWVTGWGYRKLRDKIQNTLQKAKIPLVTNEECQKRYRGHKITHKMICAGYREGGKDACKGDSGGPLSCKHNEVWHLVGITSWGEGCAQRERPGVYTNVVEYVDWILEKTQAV
AHR activator – activators of human aryl hydrocarbon receptor; AHR-responsive luciferase reporter cells, luminescence; AID 2796; P35869; activation, % at 5 µM; 2.5% of 320,000 active; in the data active = activation above about 47%;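 also: 0% = vehicle wells and 100% = reference agonist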
FXIIa inh – factor XIIa (human) inhibition. purified FXIIa, Boc-QGR-AMC fluorogenic substrate, 2 h. inhibition, % at 5 µM. 0.3% of 220,000 active; in the data active = inhibition above about 40%;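 also: 0% = enzyme with no compound and 100% = blank without enzyme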
Starred values were filed as active, the others as inactive; x = no result given.

SMILES	thrombin 1536	hK5 inh	STAT3 act	FXIa inh	AHR activator	FXIIa inh
Cc1ccc(C)n1-c1ccccc1N	-4.3	-6.4	91.7	-1.9	2.2	6.1
CCOc1ccc(N)c(SSc2cc(OCC)ccc2N)c1	x	x	x	x	27.3	x
CC(NC(=O)c1ccco1)c1ccc(-n2ccnc2)cc1 (stereo unspecified)	x	x	x	x	8.4	x
OCc1c[nH]c2ccccc12	x	x	x	x	53.0*	x
COc1cc(/C=C/C(=O)O)cc(S(=O)(=O)NC2CC2)c1OC	-2.2	-13.3	94.2	6.2	-0.6	8.1
CC(=O)Nc1cccc(NC(=O)Nc2cccc(F)c2)c1	-0.5	x	86.6	1.6	48.9*	6.1
CCOc1ccccc1NC(=O)C(OC(=O)c1cc(C)oc1C)c1ccccc1 (stereo unspecified)	-9.3	-13.6	108.1	8.3	7.3	8.8
Cc1ccc(N=CC2=C(O)CC(c3cccc(Cl)c3)CC2=O)cc1 (stereo unspecified)	-1.2	-19.5	96.0	9.4	2.9	8.2
Oc1oc(-c2ccccc2)nc1C=Nc1ccccc1	2.1	4.4	87.2	-14.7	5.0	-5.9
CCN(CC(=O)Nc1ccc2c(c1)OCCO2)C(=O)/C=C/c1ccc(F)cc1	1.7	7.1	101.2	5.7	0.7	5.9
Cc1ccccc1NC(=O)/C(C#N)=C/c1ccsc1	-6.8	-8.2	127.3	-3.6	70.1*	3.9
C/C(=N\Nc1nc2ccccc2[nH]1)c1ccc2c(c1)OCO2	-4.0	3.0	107.2	-0.6	128.1*	5.7
Clc1cccc(Cl)c1COc1ccccc1CNn1cnnc1	1.9	0.8	126.3	5.0	58.9*	5.1
Cc1ccc2oc(NC(=O)N3CCOCC3)cc(=O)c2c1	-0.9	2.8	101.6	0.5	9.6	80.0*
C/C(=N\Nc1ccc(Cl)c(C(=O)O)c1)c1cccc([N+](=O)[O-])c1	56.2*	31.7	x	38.8	-1.6	32.3
Cc1ccc(C)c(S(=O)(=O)ON2C(=O)c3ccccc3C2=O)c1	47.8*	9.3	93.6	62.4*	-0.8	77.1*
Cc1ccc(C(=O)NNC2=Nc3cccc4cccc2c34)cc1	-6.3	-30.4	98.1	-6.6	78.8*	2.1
O=C(O)C(=O)/C(=C\c1ccc([N+](=O)[O-])cc1)c1ccc2ccccc2n1	2.6	5.8	94.2	-2.9	22.0	8.5
Cc1cc(C)cc(NC(=S)NC(=O)C2CC2)c1	x	x	x	x	58.1*	x
Nc1ccccc1-n1cccc1	-3.3	0.3	x	-11.0	55.7*	2.6
COc1ccc(-c2c(-c3ccsc3)oc3ccc(N4CCOCC4)cc23)cc1	x	x	x	x	47.1*	x
Cc1cc(C)c(C)c(S(=O)(=O)N2CCC(C(=O)NC3=NCCS3)CC2)c1C	x	x	x	x	-1.3	x
Cc1ccc2c(c1)[nH]c1c(N3CCN(Cc4ccccc4)CC3)ncnc12	0.0	-12.7	75.8	1.9	25.6	10.1
Cc1ccc([N+](=O)[O-])c(OCc2ncc(Cl)n2C)c1	x	x	x	x	55.5*	x
Cc1cc2n(n1)C(c1ccsc1)Nc1ccccc1-2 (stereo unspecified)	-1.2	-4.5	106.6	-0.2	19.2	13.6
SMILES	thrombin 1536	hK5 inh	STAT3 act	FXIa inh	AHR activator	FXIIa inh
COCCN(C(=O)C1CC1)c1nnc(-c2ccc(C)cc2)s1	0.6	-3.6	89.7	33.6	-16.4	64.5*
Cc1nc(NC(=O)C2CC2)sc1C(=O)Nc1ccccc1	x	x	x	x	8.2	x
CNc1ccccc(-c2ccc3ccccc3n2)c1=O	-7.4	-10.2	110.8	2.9	49.9*	9.2
C=CCc1c(C)nc(-c2ccccc2)nc1N/N=C/c1ccccc1	-11.3	-12.6	105.8	1.3	33.3	12.2
O=C(CSc1nc2ccccc2s1)CSc1nc2ccccc2s1	1.5	-1.8	99.3	-4.1	9.9	16.0
c1ccc(-c2nc(NC3CCCC3)c3ccccc3n2)cc1	x	x	x	x	53.4*	x
COc1ccc(C)cc1NC(=O)c1nn(C)cc1Br	-9.2	-3.0	x	-5.1	60.0*	1.1
O=C(CSc1ncccn1)N1CCN(S(=O)(=O)c2ccccc2)CC1	6.9	7.7	x	4.7	2.1	18.3
CC(C)OC(=O)NCCOC(=O)Nc1ccc(Cl)cc1	-17.4	1.7	96.6	-3.5	1.9	6.9
O=C1c2cccc(OCC(=O)N3CCCc4ccccc43)c2CCN1Cc1cccnc1	-4.0	1.6	81.3	-4.2	14.1	6.9
CCN(CC)C(=O)C1CCCN(C(=O)c2cc(COc3cccc(OC)c3)on2)C1 (stereo unspecified)	x	x	x	x	2.1	x
O=C(Cc1coc2cc(O)ccc12)NNC(=O)c1ccc(Br)s1	x	x	x	x	3.4	x
Cc1ccc(C)c(NC(=O)Nc2ccc3c(c2)OCO3)c1	x	x	x	x	63.7*	x
O=C(CSc1nc2ccccc2n1CC(=O)N1CCCC1)Nc1ccc2c(c1)OCO2	1.5	-12.1	101.7	4.0	7.4	11.4
O=Nc1c2nc3ccccc3n(O)c-2c2ccccc12	4.6	10.0	111.3	5.9	100.6*	18.8
O=C(COc1ccccc1)Nc1nnc(S(=O)(=O)N2CCCCCC2)s1	x	x	x	x	-3.4	x
CCCc1cc(=O)n2[nH]c(-c3ccccc3)cc2n1	5.0	-2.6	122.2	20.5	71.9*	27.5
C/C(=N\Nc1nc2ccccc2[nH]1)c1ccccn1	x	x	x	x	30.0	x
CC(=O)N1C(=O)/C(=C2\SC(=S)N(c3c(C)n(C)n(-c4ccccc4)c3=O)C2=O)c2ccccc21	50.1*	9.6	125.1	-5.8	16.8	5.6
O=C(Cn1nc(C(F)(F)F)c2c1CCC2)N1CCN(c2ccccc2)CC1	-4.3	13.8	102.1	3.2	-0.6	5.9
S=C(Nc1ccccc1)Nc1ccc2cn[nH]c2c1	22.1	-4.8	x	0.4	5.9	2.2
N#Cc1c(-c2cccs2)nc(SCC(=O)c2cccs2)[nH]c1=O	26.3	70.9*	104.7	19.3	4.8	30.1
O=C1NC(c2ccc(Cl)cc2)=COc2ccccc21	0.4	-2.2	97.8	-3.6	-2.1	7.9
CC(=O)Nc1sc2c(c1C(N)=O)CCC2	-3.9	-12.6	95.3	2.3	2.2	10.7
CCS(=O)(=O)c1nc2ccccc2n1Cc1ccccn1	-9.9	0.9	102.3	-1.0	0.1	5.6
COc1cccc(NC(=S)Nc2ccc(Br)cc2Cl)c1	51.5*	38.9	x	36.5	1.1	40.5*
Cc1cccn2cc(-c3c[nH]c4ccccc34)nc12	38.8	19.3	139.8*	33.6	58.7*	x
COc1ccc(C(=O)n2nc(-c3ccccc3)nc2N)cc1OC	26.4	41.1*	108.6	12.8	13.6	9.5
O=C1C2CCCN2C(=O)N1CCCCN1CCN(c2ccc(F)cc2)CC1 (stereo unspecified)	-6.4	-20.6	102.6	-2.1	5.0	1.8
